Results reported in publication PMC11842817 (Nature Communications, 2025).
“And” between values parts separate entries of the source, which are not always exact repeats. Identical values can stand only once. “Also recorded” adds a separate entry of the source.

Experiments:
SyoA/SyoB = assay: In vitro NADH/O2-driven; format: biochemical, Amycolatopsis thermoflava N1165; conditions: ~320 μM NADH; for O-demethylation by reconstituted SyoA/SyoB monooxygenase system: 1 μM SyoA, 1 μM SyoB, 1 mM substrate, 30 °C
Method in brief: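 Reconstituted system of 1 µM SyoA, 1 µM His-tagged SyoB and 100 µg/mL catalase in oxygenated 50 mM Tris pH 7.5 at 30 °C. Background NADH (about 320 µM) oxidation recorded first. Started with 1 mM test compound from DMSO stock; A340 (ε 6.22 mM−1 cm−1) monitored about 10 min, then about 1 h at room temperature for full NADH use. No-P450 controls included. Products analysed by HPLC.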

SyoA [1] = target: T1, SyoA (Amycolatopsis thermoflava, UniProt A0AAX7FLX8); assay: In vitro H2O2-driven; format: biochemical, Amycolatopsis thermoflava N1165; conditions: 1 µM SyoA; for total turnover number (TTN): 10 mM H2O2, 60 min; for concentration of demethylated aromatic product (mean of 3 replicates): 50 mM Tris pH 7.5, 10 mM H2O2, 0.5 mM syringol; for concentration of demethylated aromatic product (mean of 3 replicates) / concentration of demethylated aromatic product (individual replicates): 0.5 mM syringaldehyde or 2 mM 4-methylsyringol, 30 °C, 60 min; for concentration of demethylated aromatic product (individual replicates): 10 mM H2O2, 0.5 mM syringol
T1 sequence (A0AAX7FLX8 1-412): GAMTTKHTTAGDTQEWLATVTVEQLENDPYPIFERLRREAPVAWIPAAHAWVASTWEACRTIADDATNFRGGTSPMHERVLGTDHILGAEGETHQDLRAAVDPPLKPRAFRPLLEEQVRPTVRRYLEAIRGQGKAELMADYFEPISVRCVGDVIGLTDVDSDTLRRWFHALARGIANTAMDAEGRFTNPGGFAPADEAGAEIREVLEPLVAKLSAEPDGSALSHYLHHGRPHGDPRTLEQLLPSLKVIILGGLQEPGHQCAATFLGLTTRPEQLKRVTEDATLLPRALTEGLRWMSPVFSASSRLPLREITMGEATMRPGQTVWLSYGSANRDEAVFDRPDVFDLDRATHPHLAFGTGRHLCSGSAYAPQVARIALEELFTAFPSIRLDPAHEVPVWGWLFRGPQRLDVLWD
Method in brief: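 SyoA expressed in E. coli BL21(DE3) and purified by Ni affinity then anion exchange. Enzyme at 1 µM in 50 mM Tris pH 7.5 with 0.5–2 mM test compound (from DMSO stock), preincubated 2 min at 30 °C. Started with 10 mM H2O2 and run 60 min at 30 °C, then quenched with catalase; triplicate. Products quantified by C18 HPLC (20–95% MeCN/0.1% TFA, 254 nm) against internal-standard calibration (20–500 µM), or by GC-MS after ethyl acetate extraction.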

SyoA [2] = target: T1, SyoA; assay: Substrate binding affinity; design: species or system Amycolatopsis thermoflava N1165; conditions: 50 mM potassium phosphate pH 7.4, n = 3, hyperbolic fit
Method in brief: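 SyoA at about 2–8 µM in 50 mM potassium phosphate pH 7.4 titrated with test compound from 1, 10 or 100 mM DMSO stocks (at most 10 µL per stock). Difference spectra recorded from 300–600 nm until no further shift. Peak-to-trough ΔA taken at 390−419, 500−419 or 500−570 nm depending on ligand, then fitted to a hyperbolic equation for KD; triplicate titrations.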

[3] = system: GcoA mutants (GcoAEE, GcoAQT, GcoAET); assay: In vitro H2O2-driven O-demethylation by I-helix mutants, HPLC; format: biochemical, Amycolatopsis thermoflava; conditions: mutation of Gln248 and/or Glu249, 20 mM H2O2
Method in brief: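 GcoA mutants carried N-terminal His6-TEV tags, were expressed in E. coli BL21(DE3) and purified by Ni affinity. Reactions used 1 µM enzyme in 50 mM Tris pH 7.5 with 0.5–2 mM test compound, preincubated 2 min at 30 °C. Started with 20 mM H2O2 and run 60 min at 30 °C, then catalase-quenched; triplicate. Products quantified by C18 HPLC at 254 nm against calibration curves.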

[4] = system: GcoA mutants (GcoAEE, GcoAQT, GcoAET) with GcoB; assay: In vitro NADH/O2-driven; format: biochemical, Amycolatopsis thermoflava
Method in brief: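 GcoA mutants at 0.5 µM with 1 µM GcoB and 100 µg/mL catalase in oxygenated 50 mM Tris pH 7.5 at 30 °C. About 320 µM NADH added first to record background oxidation. Started with 1 mM test compound; A340 followed for about 10 min, then left about 1 h at room temperature. No-P450 controls included. Products analysed by C18 HPLC at 254 nm.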

[5] = system: GcoA mutants (GcoAEE, GcoAQT, GcoAET); assay: UV-Vis substrate binding analysis of I-helix mutants; design: species or system Amycolatopsis thermoflava
SyoA [6] = target: T1, SyoA; assay: UV-Vis spin-state shift / substrate binding analysis; design: species or system Amycolatopsis thermoflava N1165; conditions: ligand titrated until Soret band stopped shifting
Method in brief: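 SyoA at about 3 µM in 50 mM Tris pH 7.5 received test compound in 1 µL aliquots from 100 mM DMSO stock. Spectra recorded from 600–250 nm until no further shift. Spin-state change read from the Soret band (417 nm) or the Q-bands (568 and 535 nm).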

[7] = system: SyoA mutants (SyoAEE, SyoAQT, SyoAET); assay: In vitro H2O2-driven O-demethylation by I-helix mutants, HPLC; format: biochemical, Amycolatopsis thermoflava N1165; conditions: mutation of Gln252 and/or Glu253
Method in brief: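 SyoA I-helix mutants expressed in E. coli BL21(DE3) and purified by Ni affinity only. Enzyme at 1 µM in 50 mM Tris pH 7.5 with 0.5–2 mM test compound, preincubated 2 min at 30 °C. Started with 10 mM H2O2 and run 60 min at 30 °C, then catalase-quenched; triplicate. Products quantified by C18 HPLC at 254 nm with internal standard and product calibration curves.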

[8] = system: SyoA mutants (SyoAEE, SyoAQT, SyoAET); assay: UV-Vis substrate binding analysis of I-helix mutants; design: species or system Amycolatopsis thermoflava N1165

total turnover number (TTN) (SyoA [1]) | concentration of demethylated aromatic product (mean of 3 replicates) (SyoA [1]) [µM] | Kd (SyoA [2]) [µM] | concentration of demethylated aromatic product (individual replicates) (SyoA [1]) | SMILES | O-demethylation by reconstituted SyoA/SyoB monooxygenase system (SyoA/SyoB) | further results
308 | 308 ± 27 | 341 ± 25 | – | COc1cc(C=O)cc(OC)c1O [syringaldehyde] | did not O-demethylate; also recorded: no O-demethylation | –
142 | 142 ± 15 | 16 ± 1 | – | COc1cccc(OC)c1O [syringol] | did not O-demethylate; also recorded: no O-demethylation | NADH consumption in reaction containing SyoA, SyoB and substrate (SyoA/SyoB; monitored at 340 nm): NADH was consumed; substrate consumed (SyoA [1]; over 60 min, 10 mM H2O2): ~ 65%; shift to the HS (high-spin) form using the Soret band (SyoA [6]): ~ 70%; hydrogen peroxide driven O-demethylation by mutants compared to wild type [7]: loss of peroxygenase activity; substrate binding to mutants (UV-Vis) [8]: not drastically impacted by the mutations

The next lines start with the compound.

SMILES | total turnover number (TTN) (SyoA [1]) | concentration of demethylated aromatic product (mean of 3 replicates) (SyoA [1]) [µM] | Kd (SyoA [2]) [µM] | concentration of demethylated aromatic product (individual replicates) (SyoA [1]) | O-demethylation by reconstituted SyoA/SyoB monooxygenase system (SyoA/SyoB) | further results
COc1cccc(O)c1O [1b, 3-methoxycatechol] | – | – | – | 155 µM and 125 µM and 146 µM | – | –
COc1ccccc1O [guaiacol] | – | – | – | – | – | hydrogen peroxide driven O-demethylation by mutants compared to wild type [3]: loss of peroxygenase activity; monooxygenase activity compared to wild type ([4]; GcoAEE): significant reduction in the monooxygenase activity; monooxygenase activity compared to wild type ([4]; GcoAET): significant reduction in the monooxygenase activity; monooxygenase activity compared to wild type ([4]; GcoAQT): complete loss in activity; substrate binding to mutants (UV-Vis) [5]: not drastically impacted by the mutations
COc1cc(C)cc(O)c1O [2a, 3-methoxy-5-methylbenzene-1,2-diol] | – | – | – | 802 µM and 822 µM and 762 µM | – | –
COc1cc(C=O)cc(O)c1O [3a, 5-hydroxyvanillin] | – | – | – | 332 µM and 314 µM and 279 µM | – | –
